Laboratory results published in ChEMBL document CHEMBL1154886, “DNA-damaging, mutagenic, and clastogenic activities of gentiopicroside isolated from Cephalaria kotschyi roots” (J Nat Prod, 2010).

How the values were obtained:
[1] = Mutagenic activity in Salmonella Typhimurium TA102 assessed as increase in number of revertants at 80 ug/plate by Ames test absence of S9 fraction (Rvb=290+/-10); type: toxicity; details: salmonella enterica subsp. enterica serovar typhimurium
How it was run: (§1)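 Microsuspension Ames test, with and without rat liver S9 mix. The S9 is from male Sprague-Dawley rats given Aroclor 1254 (26 mg/mL protein); the final mix is 4% S9, 10 mM G6P and 8 mM NADP. Triplicate plates are incubated 48 h at 37 °C and colonies counted automatically. Values are mean ± SD revertants per plate, tested against spontaneous revertants (Rvb) by Dunnett test.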

[2] = Mutagenic activity in Salmonella Typhimurium TA100 assessed as increase in number of revertants at 40 ug/plate by Ames test absence of S9 fraction (Rvb=108+/-5); type: toxicity; details: salmonella enterica subsp. enterica serovar typhimurium; how it was run: as §1
[3] = Mutagenic activity in Salmonella Typhimurium TA97a assessed as increase in number of revertants at 40 ug/plate by Ames test absence of S9 fraction (Rvb=146+/- 8); type: toxicity; details: salmonella enterica subsp. enterica serovar typhimurium; how it was run: as §1
[4] = Mutagenic activity in Salmonella typhimurium TA100 assessed as increase in number of revertants at 60 ug/plate by Ames test absence of S9 fraction (Rvb=108+/-5); type: toxicity; details: salmonella enterica subsp. enterica serovar typhimurium; how it was run: as §1
[5] = Mutagenic activity in Salmonella typhimurium TA98 assessed as increase in number of revertants at 60 ug/plate by Ames test absence of S9 fraction (Rvb=22+/- 4); type: toxicity; details: salmonella enterica subsp. enterica serovar typhimurium; how it was run: as §1
[6] = Mutagenic activity in Salmonella Typhimurium TA97a assessed as increase in number of revertants at 100 ug/plate by Ames test absence of S9 fraction (Rvb=146+/- 8); type: toxicity; details: salmonella enterica subsp. enterica serovar typhimurium; how it was run: as §1
[7] = Mutagenic activity in Salmonella typhimurium TA97a assessed as increase in number of revertants at 80 ug/plate by Ames test presence of S9 fraction (Rvb=154+/-18); type: toxicity; details: salmonella enterica subsp. enterica serovar typhimurium; how it was run: as §1
[8] = Mutagenic activity in Salmonella Typhimurium TA102 assessed as increase in number of revertants at 60 ug/plate by Ames test presence of S9 fraction (Rvb=369+/-34); type: toxicity; details: salmonella enterica subsp. enterica serovar typhimurium; how it was run: as §1
[9] = Mutagenic activity in Salmonella typhimurium TA102 assessed as increase in number of revertants at 80 ug/plate by Ames test presence of S9 fraction (Rvb=369+/-34); type: toxicity; details: salmonella enterica subsp. enterica serovar typhimurium; how it was run: as §1
[10] = Mutagenic activity in Salmonella Typhimurium TA98 assessed as increase in number of revertants at 100 ug/plate by Ames test presence of S9 fraction (Rvb=34+/- 4); type: toxicity; details: salmonella enterica subsp. enterica serovar typhimurium; how it was run: as §1
[11] = Mutagenic activity in Salmonella Typhimurium TA97a assessed as increase in number of revertants at 40 ug/plate by Ames test presence of S9 fraction (Rvb=154+/-18); type: toxicity; details: salmonella enterica subsp. enterica serovar typhimurium; how it was run: as §1
CHO = test: Cytotoxicity activity against CHO cells assessed as cell viability after 24 hrs by WST1 test; type: cell-based, Cricetulus griseus; details: chinese hamster
How it was run: (§2)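 CHO-K1 cells in McCoy's 5A with 10% fetal calf serum are seeded and incubated overnight at 37 °C, 5% CO2. A range of compound concentrations is added in triplicate cultures (final DMSO below 0.2%) for 2 or 24 h. Cells are washed three times in PBS, then given 10% WST1 in medium for 30 min. Viability is read as absorbance at 450 nm.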

[12] = Mutagenic activity in Salmonella Typhimurium TA102 assessed as increase in number of revertants at 60 ug/plate by Ames test absence of S9 fraction (Rvb=290+/-10); type: toxicity; details: salmonella enterica subsp. enterica serovar typhimurium; how it was run: as §1
[13] = Mutagenic activity in Salmonella Typhimurium TA102 assessed as increase in number of revertants at 100 ug/plate by Ames test absence of S9 fraction (Rvb=290+/-10); type: toxicity; details: salmonella enterica subsp. enterica serovar typhimurium; how it was run: as §1
[14] = Mutagenic activity in Salmonella Typhimurium TA102 assessed as increase in number of revertants at 40 ug/plate by Ames test presence of S9 fraction (Rvb=369+/-34); type: toxicity; details: salmonella enterica subsp. enterica serovar typhimurium; how it was run: as §1
[15] = Mutagenic activity in Salmonella typhimurium TA100 assessed as increase in number of revertants at 40 ug/plate by Ames test presence of S9 fraction (Rvb=124+/-13); type: toxicity; details: salmonella enterica subsp. enterica serovar typhimurium; how it was run: as §1
[16] = Mutagenic activity in Salmonella typhimurium TA98 assessed as increase in number of revertants at 40 ug/plate by Ames test presence of S9 fraction (Rvb=34+/- 4); type: toxicity; details: salmonella enterica subsp. enterica serovar typhimurium; how it was run: as §1
[17] = Mutagenic activity in Salmonella Typhimurium TA97a assessed as increase in number of revertants at 100 ug/plate by Ames test presence of S9 fraction (Rvb=154+/-18); type: toxicity; details: salmonella enterica subsp. enterica serovar typhimurium; how it was run: as §1
[18] = Mutagenic activity in Salmonella typhimurium TA100 assessed as increase in number of revertants at 80 ug/plate by Ames test absence of S9 fraction (Rvb=108+/-5); type: toxicity; details: salmonella enterica subsp. enterica serovar typhimurium; how it was run: as §1
[19] = Mutagenic activity in Salmonella Typhimurium TA97a assessed as increase in number of revertants at 80 ug/plate by Ames test absence of S9 fraction (Rvb=146+/- 8); type: toxicity; details: salmonella enterica subsp. enterica serovar typhimurium; how it was run: as §1
[20] = Mutagenic activity in Salmonella typhimurium TA98 assessed as increase in number of revertants at 60 ug/plate by Ames test presence of S9 fraction (Rvb=34+/- 4); type: toxicity; details: salmonella enterica subsp. enterica serovar typhimurium; how it was run: as §1
[21] = Mutagenic activity in Salmonella Typhimurium TA100 assessed as increase in number of revertants at 100 ug/plate by Ames test absence of S9 fraction (Rvb=108+/-5); details: salmonella enterica subsp. enterica serovar typhimurium
[22] = Mutagenic activity in Salmonella typhimurium TA97a assessed as increase in number of revertants at 60 ug/plate by Ames test absence of S9 fraction (Rvb=146+/- 8); type: toxicity; details: salmonella enterica subsp. enterica serovar typhimurium; how it was run: as §1
[23] = Cytotoxicity activity against CHO cells assessed as cell viability after 2 hrs by WST1 test; type: cell-based, Cricetulus griseus; details: chinese hamster, read-out: Activity; how it was run: as §2
[24] = Mutagenic activity in Salmonella Typhimurium TA100 assessed as increase in number of revertants at 60 ug/plate by Ames test presence of S9 fraction (Rvb=124+/-13); type: toxicity; details: salmonella enterica subsp. enterica serovar typhimurium; how it was run: as §1
[25] = Mutagenic activity in Salmonella Typhimurium TA98 assessed as increase in number of revertants at 100 ug/plate by Ames test absence of S9 fraction (Rvb=22+/- 4); type: toxicity; details: salmonella enterica subsp. enterica serovar typhimurium; how it was run: as §1
[26] = Mutagenic activity in Salmonella typhimurium TA100 assessed as increase in number of revertants at 100 ug/plate by Ames test presence of S9 fraction (Rvb=124+/-13); type: toxicity; details: salmonella enterica subsp. enterica serovar typhimurium; how it was run: as §1
[27] = Mutagenic activity in Salmonella Typhimurium TA102 assessed as increase in number of revertants at 100 ug/plate by Ames test presence of S9 fraction (Rvb=369+/-34); type: toxicity; details: salmonella enterica subsp. enterica serovar typhimurium; how it was run: as §1
[28] = Mutagenic activity in Salmonella Typhimurium TA100 assessed as increase in number of revertants at 80 ug/plate by Ames test presence of S9 fraction (Rvb=124+/-13); type: toxicity; details: salmonella enterica subsp. enterica serovar typhimurium; how it was run: as §1
[29] = Mutagenic activity in Salmonella Typhimurium TA98 assessed as increase in number of revertants at 80 ug/plate by Ames test absence of S9 fraction (Rvb=22+/- 4); type: toxicity; details: salmonella enterica subsp. enterica serovar typhimurium; how it was run: as §1
[30] = Mutagenic activity in Salmonella Typhimurium TA98 assessed as increase in number of revertants at 80 ug/plate by Ames test presence of S9 fraction (Rvb=34+/- 4); type: toxicity; details: salmonella enterica subsp. enterica serovar typhimurium; how it was run: as §1
[31] = Mutagenic activity in Salmonella Typhimurium TA102 assessed as increase in number of revertants at 40 ug/plate by Ames test absence of S9 fraction (Rvb=290+/-10); type: toxicity; details: salmonella enterica subsp. enterica serovar typhimurium; how it was run: as §1
[32] = Mutagenic activity in Salmonella typhimurium TA97a assessed as increase in number of revertants at 60 ug/plate by Ames test presence of S9 fraction (Rvb=154+/-18); type: toxicity; details: salmonella enterica subsp. enterica serovar typhimurium; how it was run: as §1
[33] = Mutagenic activity in Salmonella typhimurium TA98 assessed as increase in number of revertants at 40 ug/plate by Ames test absence of S9 fraction (Rvb=22+/- 4); type: toxicity; details: salmonella enterica subsp. enterica serovar typhimurium; how it was run: as §1
[34] = Mutagenic activity in Salmonella typhimurium TA97a assessed as increase in number of revertants at 0.002 ug/plate by Ames test absence of S9 fraction (Rvb=146+/- 8); type: toxicity; details: salmonella enterica subsp. enterica serovar typhimurium; how it was run: as §1

SMILES: C=C[C@@H]1C2=CCOC(=O)C2=CO[C@H]1O[C@@H]1O[C@H](CO)[C@@H](O)[C@H](O)[C@H]1O [GENTIOPICROSIDE]
- Activity [1]: 395
- Activity [2]: 117
- Activity [3]: 188
- Activity [4]: 135
- Activity [5]: 22
- Activity [6]: 180
- Activity [7]: 178
- Activity [8]: 385
- Activity [9]: 413
- Activity [10]: 31
- Activity [11]: 274
- Activity (CHO): Non-toxic
- Activity [12]: 378
- Activity [13]: 392
- Activity [14]: 376
- Activity [15]: 119
- Activity [16]: 32
- Activity [17]: 173
- Activity [18]: 138
- Activity [19]: 180
- Activity [20]: 29
- Activity [21]: 136
- Activity [22]: 174
- viability at 2 h [23]: 95%
- Activity [24]: 116
- Activity [25]: 26
- Activity [26]: 138
- Activity [27]: 385
- Activity [28]: 140
- Activity [29]: 26
- Activity [30]: 28
- Activity [31]: 368
- Activity [32]: 186
- Activity [33]: 19

SMILES: COc1ccc2nc3cc(Cl)ccc3c(NCCCNCCCl)c2c1
- Activity [34]: 1287
